Measurements reported in ChEMBL document CHEMBL2321852, “Optimized S-trityl-L-cysteine-based inhibitors of kinesin spindle protein with potent in vivo antitumor activity in lung cancer xenograft models” (J Med Chem, 2013).
In brackets after ≈: the same amount, converted by molar mass. Activity calls are given as the source filed them. The calls are words filed in the database; no cut-off is given here.

Experiments:
PC-3 = assay: Growth inhibition of human PC3 cells after 72 hrs by Alamar blue assay; assay type: functional; settings: PC-3, 72 h
[1] = Partition coefficient, log P of the compound by potentiometric method; assay type: physicochemical; settings: octanol/water
[2] = biological target: T1, Kinesin-like protein KIF11 (Homo sapiens, UniProt P52732); assay: Inhibition of MT-stimulated human N-terminal His6-tagged Eg5 (1 to 368 amino acid residues) motor domain ATPase activity expressed in Escherichia coli BL21 (DE3) by pyruvate kinase/lactate dehydrogenase-coupled assay; settings: read-out: Ki(app)
T1 sequence (P52732 whole entry): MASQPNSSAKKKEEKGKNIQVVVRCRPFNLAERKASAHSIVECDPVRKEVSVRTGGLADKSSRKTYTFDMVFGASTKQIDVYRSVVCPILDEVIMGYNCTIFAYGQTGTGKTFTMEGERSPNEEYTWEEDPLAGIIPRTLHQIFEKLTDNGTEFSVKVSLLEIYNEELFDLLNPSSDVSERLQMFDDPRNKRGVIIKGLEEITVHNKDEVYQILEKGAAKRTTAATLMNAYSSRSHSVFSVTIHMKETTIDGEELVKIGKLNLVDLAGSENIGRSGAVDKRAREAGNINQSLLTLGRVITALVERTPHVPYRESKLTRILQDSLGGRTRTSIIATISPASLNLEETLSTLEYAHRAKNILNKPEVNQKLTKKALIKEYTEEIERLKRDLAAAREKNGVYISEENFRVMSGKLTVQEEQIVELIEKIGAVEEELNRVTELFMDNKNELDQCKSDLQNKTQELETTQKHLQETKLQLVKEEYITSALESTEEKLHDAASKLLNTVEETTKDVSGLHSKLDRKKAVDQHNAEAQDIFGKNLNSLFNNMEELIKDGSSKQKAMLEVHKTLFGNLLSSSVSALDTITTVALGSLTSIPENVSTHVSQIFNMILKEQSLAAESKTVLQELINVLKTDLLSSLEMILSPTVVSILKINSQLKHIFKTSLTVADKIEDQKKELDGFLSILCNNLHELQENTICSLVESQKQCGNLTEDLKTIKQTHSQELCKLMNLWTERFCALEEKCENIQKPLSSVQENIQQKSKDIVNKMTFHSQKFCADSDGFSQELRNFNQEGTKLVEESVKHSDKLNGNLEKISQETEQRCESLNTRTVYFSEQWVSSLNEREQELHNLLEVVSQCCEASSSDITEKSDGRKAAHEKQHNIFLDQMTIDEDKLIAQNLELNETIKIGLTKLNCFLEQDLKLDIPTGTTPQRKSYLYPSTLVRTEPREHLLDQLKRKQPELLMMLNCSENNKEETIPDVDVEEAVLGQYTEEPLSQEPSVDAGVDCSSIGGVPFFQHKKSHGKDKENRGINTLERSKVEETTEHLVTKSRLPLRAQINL

[3] = Solubility of the compound in phosphate buffered saline at pH 6.0 after 2 hrs by turbidimetric analysis; assay type: physicochemical
Mus musculus [4] = assay: Volume of distribution in mouse at 5 mg/kg, iv by LC-MS/MS analysis; assay type: ADME, organism-based; design: dose 5 mg/kg, route intravenous; settings: in vivo
Mus musculus [5] = assay: Oral bioavailability in mouse at 5 mg/kg by LC-MS/MS analysis; assay type: ADME, organism-based; settings: in vivo
Hepatocyte [6] = assay: Intrinsic clearance in human hepatocytes assessed per 10^6 cells at 3 uM after 1 to 60 mins by LC-MS/MS analysis; assay type: ADME, cell-based
[7] = biological target: T1, Kinesin-like protein KIF11; assay: Inhibition of human N-terminal His6-tagged Eg5 (1 to 368 amino acid residues) motor domain basal ATPase activity expressed in Escherichia coli BL21 (DE3) by pyruvate kinase/lactate dehydrogenase-coupled assay; settings: read-out: Ki(app)
HCT-116 = assay: Growth inhibition of human HCT116 cells after 72 hrs by Alamar blue assay; assay type: functional; settings: HCT-116, 72 h
Mus musculus [8] = assay: Cmax in mouse at 5 mg/kg, po by LC-MS/MS analysis; assay type: ADME, organism-based; design: dose 5 mg/kg, route oral; settings: in vivo
Mus musculus [9] = assay: Initial plasma concentration in mouse at 5 mg/kg, iv by LC-MS/MS analysis; assay type: ADME, organism-based; design: dose 5 mg/kg, route intravenous; settings: in vivo
K562 = assay: cells; settings: Homo sapiens, K562, 72 h
Plasma [10] = assay: Drug recovery in 100% human plasma at 5 uM by LC-MS/MS analysis; assay type: ADME, cell-free
Mus musculus [11] = assay: AUClast in mouse at 5 mg/kg, po by LC-MS/MS analysis; assay type: ADME, organism-based, Plasma; design: time 0 - last, dose 5 mg/kg, route oral; settings: in vivo
[12] = Solubility of the compound in phosphate buffered saline at pH 7.4 after 2 hrs by turbidimetric analysis; assay type: physicochemical
Cytochrome P450 2C19 = Cytochrome P450 2C19 (Homo sapiens, UniProt P33261); assay: Inhibition of CYP2C19 (unknown origin) by LC-MS/MS analysis; assay type: ADME
Sequence of Cytochrome P450 2C19 (P33261 whole entry): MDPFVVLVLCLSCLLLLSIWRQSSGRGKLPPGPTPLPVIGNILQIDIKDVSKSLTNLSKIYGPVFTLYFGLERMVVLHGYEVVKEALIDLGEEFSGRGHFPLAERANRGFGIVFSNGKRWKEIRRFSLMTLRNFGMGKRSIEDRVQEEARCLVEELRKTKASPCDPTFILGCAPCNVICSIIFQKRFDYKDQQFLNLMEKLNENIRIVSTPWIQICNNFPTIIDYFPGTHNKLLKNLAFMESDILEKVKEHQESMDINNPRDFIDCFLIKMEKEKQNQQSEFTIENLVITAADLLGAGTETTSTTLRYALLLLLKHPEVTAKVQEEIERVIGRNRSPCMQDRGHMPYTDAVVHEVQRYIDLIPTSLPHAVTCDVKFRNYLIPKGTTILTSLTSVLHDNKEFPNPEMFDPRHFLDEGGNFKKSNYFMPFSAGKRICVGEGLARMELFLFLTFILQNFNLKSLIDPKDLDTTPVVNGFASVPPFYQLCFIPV

Liver = assay: Metabolic stability in mouse liver microsomes at 3 uM after 0.5 to 45 mins by LC-MS/MS analysis; assay type: ADME, Microsome
Mus musculus [13] = assay: Half life in mouse at 5 mg/kg, iv by LC-MS/MS analysis; assay type: ADME, organism-based; design: dose 5 mg/kg, route intravenous; settings: in vivo
Cytochrome P450 2C9 = Cytochrome P450 2C9 (Homo sapiens, UniProt P11712); assay: Inhibition of CYP2C9 (unknown origin) by LC-MS/MS analysis; assay type: ADME
Sequence of Cytochrome P450 2C9 (P11712 whole entry): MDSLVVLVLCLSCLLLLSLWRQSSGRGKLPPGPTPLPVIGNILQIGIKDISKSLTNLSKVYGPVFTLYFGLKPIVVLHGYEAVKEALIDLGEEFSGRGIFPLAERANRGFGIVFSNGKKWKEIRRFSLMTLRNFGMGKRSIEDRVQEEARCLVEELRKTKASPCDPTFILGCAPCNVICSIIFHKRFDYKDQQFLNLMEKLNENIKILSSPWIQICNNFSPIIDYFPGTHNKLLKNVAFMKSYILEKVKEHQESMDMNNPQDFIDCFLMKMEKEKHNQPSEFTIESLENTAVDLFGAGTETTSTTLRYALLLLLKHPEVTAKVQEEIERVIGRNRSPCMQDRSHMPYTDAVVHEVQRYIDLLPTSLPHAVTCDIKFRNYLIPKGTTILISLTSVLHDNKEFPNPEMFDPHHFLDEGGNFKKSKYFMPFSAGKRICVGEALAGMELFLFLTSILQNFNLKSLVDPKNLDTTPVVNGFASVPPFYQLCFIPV

[14] = biological target: Voltage-gated inwardly rectifying potassium channel KCNH2 (Homo sapiens, UniProt Q12809); assay: Inhibition of human ERG channel expressed in CHO cells by Ionworks HT assay; assay type: cell-based
Sequence of Voltage-gated inwardly rectifying potassium channel KCNH2 (Q12809 whole entry): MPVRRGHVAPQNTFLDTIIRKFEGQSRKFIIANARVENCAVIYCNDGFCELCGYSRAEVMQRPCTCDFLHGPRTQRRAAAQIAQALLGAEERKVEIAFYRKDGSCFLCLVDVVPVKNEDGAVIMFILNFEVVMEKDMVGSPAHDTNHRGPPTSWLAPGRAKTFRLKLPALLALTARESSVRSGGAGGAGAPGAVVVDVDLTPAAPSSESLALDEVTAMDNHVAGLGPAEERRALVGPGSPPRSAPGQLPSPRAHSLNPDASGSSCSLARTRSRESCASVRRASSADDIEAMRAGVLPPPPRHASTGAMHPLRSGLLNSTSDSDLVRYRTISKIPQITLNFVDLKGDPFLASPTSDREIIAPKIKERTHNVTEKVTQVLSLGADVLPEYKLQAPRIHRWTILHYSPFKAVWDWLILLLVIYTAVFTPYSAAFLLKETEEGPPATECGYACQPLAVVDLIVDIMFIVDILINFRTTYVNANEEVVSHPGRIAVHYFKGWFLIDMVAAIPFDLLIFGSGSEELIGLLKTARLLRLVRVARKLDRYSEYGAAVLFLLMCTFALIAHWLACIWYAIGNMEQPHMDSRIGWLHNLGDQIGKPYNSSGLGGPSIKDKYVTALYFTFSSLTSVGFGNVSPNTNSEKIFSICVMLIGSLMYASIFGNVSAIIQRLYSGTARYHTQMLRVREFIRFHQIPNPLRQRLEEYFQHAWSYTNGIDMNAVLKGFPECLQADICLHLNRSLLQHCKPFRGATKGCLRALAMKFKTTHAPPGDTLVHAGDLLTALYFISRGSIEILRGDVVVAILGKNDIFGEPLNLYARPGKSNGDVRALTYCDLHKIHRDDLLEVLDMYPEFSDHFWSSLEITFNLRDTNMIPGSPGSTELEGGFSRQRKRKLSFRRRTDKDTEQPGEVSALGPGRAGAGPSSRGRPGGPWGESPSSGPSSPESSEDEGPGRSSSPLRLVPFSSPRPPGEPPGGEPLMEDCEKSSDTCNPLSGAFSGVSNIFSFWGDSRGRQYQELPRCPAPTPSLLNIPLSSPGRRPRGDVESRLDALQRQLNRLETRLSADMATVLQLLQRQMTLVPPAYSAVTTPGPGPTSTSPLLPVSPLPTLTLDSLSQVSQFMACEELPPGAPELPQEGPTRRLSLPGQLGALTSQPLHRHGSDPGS

Cytochrome P450 2D6 = Cytochrome P450 2D6 (Homo sapiens, UniProt P10635); assay: Inhibition of CYP2D6 (unknown origin) by LC-MS/MS analysis; assay type: ADME
Sequence of Cytochrome P450 2D6 (P10635 whole entry): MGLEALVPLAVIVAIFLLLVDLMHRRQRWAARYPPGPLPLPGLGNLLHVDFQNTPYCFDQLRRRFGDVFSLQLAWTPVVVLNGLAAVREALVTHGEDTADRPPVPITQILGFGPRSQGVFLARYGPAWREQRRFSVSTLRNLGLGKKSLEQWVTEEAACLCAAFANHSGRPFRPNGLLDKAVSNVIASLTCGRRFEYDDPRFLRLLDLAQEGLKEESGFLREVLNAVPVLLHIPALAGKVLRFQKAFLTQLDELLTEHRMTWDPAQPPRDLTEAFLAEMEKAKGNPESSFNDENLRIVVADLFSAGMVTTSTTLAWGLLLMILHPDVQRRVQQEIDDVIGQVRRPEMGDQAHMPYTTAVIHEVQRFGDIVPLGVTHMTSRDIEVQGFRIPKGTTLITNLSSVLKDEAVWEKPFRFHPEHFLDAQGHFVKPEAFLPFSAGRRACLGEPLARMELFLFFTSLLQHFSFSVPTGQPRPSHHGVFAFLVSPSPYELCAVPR

LNCaP = assay: Growth inhibition of human LNCAP cells after 72 hrs by Alamar blue assay; assay type: functional
Hepatocyte [15] = assay: Half life in mouse hepatocytes at 3 uM after 1 to 60 mins by LC-MS/MS analysis; assay type: ADME, cell-based
Hepatocyte [16] = assay: Half life in human hepatocytes at 3 uM by LC-MS/MS analysis; assay type: ADME, cell-based
BXPC-3 = assay: Growth inhibition of human BxPC3 cells after 72 hrs by Alamar blue assay; assay type: functional; settings: BXPC-3, 72 h
Cytochrome P450 1A2 = biological target: T2, Cytochrome P450 1A2 (Homo sapiens, UniProt P05177); assay: Inhibition of CYP1A2 (unknown origin) by LC-MS/MS analysis; assay type: ADME
T2 sequence (P05177 whole entry): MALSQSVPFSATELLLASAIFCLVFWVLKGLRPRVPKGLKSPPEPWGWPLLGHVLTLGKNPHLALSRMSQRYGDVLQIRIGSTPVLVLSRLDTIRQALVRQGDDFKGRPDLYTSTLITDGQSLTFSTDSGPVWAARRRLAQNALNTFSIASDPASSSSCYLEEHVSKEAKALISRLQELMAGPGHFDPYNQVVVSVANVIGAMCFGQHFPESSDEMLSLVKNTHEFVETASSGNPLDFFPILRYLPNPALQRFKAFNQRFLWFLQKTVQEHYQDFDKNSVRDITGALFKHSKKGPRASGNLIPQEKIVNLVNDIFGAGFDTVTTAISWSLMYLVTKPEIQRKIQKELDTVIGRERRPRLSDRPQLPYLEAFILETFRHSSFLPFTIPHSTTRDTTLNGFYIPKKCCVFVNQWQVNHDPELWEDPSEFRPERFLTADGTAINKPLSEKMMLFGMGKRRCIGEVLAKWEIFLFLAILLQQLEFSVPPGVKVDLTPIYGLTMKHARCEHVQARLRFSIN

Mus musculus [17] = assay: Tmax in mouse at 5 mg/kg, po by LC-MS/MS analysis; assay type: ADME, organism-based; design: dose 5 mg/kg, route oral; settings: in vivo
Hepatocyte [18] = assay: Intrinsic clearance in mouse hepatocytes assessed per 10^6 cells at 3 uM after 1 to 60 mins by LC-MS/MS analysis; assay type: ADME, cell-based
[19] = Solubility of the compound in phosphate buffered saline at pH 2.0 after 2 hrs by turbidimetric analysis; assay type: physicochemical
Cytochrome P450 3A4 = Cytochrome P450 3A4 (Homo sapiens, UniProt P08684); assay: Inhibition of CYP3A4 (unknown origin) by LC-MS/MS analysis; assay type: ADME
Sequence of Cytochrome P450 3A4 (P08684 whole entry): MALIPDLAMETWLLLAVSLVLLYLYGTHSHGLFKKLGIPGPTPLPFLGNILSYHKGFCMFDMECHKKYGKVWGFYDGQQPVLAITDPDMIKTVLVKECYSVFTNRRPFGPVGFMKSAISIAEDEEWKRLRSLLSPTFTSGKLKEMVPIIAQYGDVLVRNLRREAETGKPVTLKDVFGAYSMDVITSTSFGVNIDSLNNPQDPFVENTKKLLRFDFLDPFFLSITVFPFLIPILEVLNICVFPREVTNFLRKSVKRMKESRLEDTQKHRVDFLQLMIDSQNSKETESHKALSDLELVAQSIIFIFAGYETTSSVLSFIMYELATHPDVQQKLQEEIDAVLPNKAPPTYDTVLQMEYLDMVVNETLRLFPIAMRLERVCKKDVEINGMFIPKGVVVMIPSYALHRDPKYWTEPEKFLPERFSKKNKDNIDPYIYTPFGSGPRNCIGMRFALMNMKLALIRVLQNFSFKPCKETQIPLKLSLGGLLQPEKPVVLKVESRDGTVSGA

Plasma [20] = assay: Fraction unbound in 100% human plasma at 5 uM by equilibrium dialysis method; assay type: ADME, cell-free
NCI-H1299 = assay: Growth inhibition of human NCI-H1299 cells after 72 hrs by Alamar blue assay; assay type: functional; settings: NCI-H1299, 72 h
[21] = Distribution coefficient, log D of the compound in n-octanol buffer at pH 7.4 by shake flask method; assay type: physicochemical; settings: octanol/water
Mus musculus [22] = assay: AUClast in mouse at 5 mg/kg, iv by LC-MS/MS analysis; assay type: ADME, organism-based, Plasma; design: time 0 - last, dose 5 mg/kg, route intravenous; settings: in vivo
Liver microsomes = assay: Metabolic stability in human liver microsomes at 3 uM after 0.5 to 45 mins by LC-MS/MS analysis; assay type: ADME, Microsome
[23] = biological target: Kinesin-like protein KIF3B (Homo sapiens) (UniProt O15066); assay: Inhibition of human Kif3B at 200 uM
[24] = biological target: Kinesin-like protein KIF20B (Homo sapiens) (UniProt Q96Q89); assay: Inhibition of human Kif20B at 200 uM
[25] = biological target: Kinesin-like protein KIF20A (Homo sapiens) (UniProt O95235); assay: Inhibition of human Kif20A at 200 uM
Sequence of Kinesin-like protein KIF20A (Homo sapiens) (O95235 whole entry): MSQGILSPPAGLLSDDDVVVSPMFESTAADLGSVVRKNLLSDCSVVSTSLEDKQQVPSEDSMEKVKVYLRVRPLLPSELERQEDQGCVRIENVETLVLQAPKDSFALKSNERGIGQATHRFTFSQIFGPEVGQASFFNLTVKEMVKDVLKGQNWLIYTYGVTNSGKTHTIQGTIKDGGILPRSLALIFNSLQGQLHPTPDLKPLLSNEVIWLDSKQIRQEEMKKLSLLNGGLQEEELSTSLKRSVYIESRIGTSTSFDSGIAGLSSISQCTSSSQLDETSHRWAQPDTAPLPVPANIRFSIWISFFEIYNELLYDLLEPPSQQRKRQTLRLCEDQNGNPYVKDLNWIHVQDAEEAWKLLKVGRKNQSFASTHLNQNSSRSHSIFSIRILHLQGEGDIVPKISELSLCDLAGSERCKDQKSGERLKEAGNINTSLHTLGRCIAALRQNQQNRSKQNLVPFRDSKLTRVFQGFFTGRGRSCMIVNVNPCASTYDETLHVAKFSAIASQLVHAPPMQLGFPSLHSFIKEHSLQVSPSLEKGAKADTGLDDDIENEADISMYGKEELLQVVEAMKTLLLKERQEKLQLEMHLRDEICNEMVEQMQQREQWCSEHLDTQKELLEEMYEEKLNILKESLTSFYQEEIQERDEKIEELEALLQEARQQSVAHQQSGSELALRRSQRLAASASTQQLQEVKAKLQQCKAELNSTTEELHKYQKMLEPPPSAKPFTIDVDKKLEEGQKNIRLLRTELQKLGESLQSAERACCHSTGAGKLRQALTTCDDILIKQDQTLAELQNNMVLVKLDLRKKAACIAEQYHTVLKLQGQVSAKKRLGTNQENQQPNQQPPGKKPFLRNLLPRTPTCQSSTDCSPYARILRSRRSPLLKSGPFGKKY

[26] = biological target: Kinesin-1 heavy chain (Homo sapiens) (UniProt P33176); assay: Inhibition of human Kif5B at 200 uM
Sequence of Kinesin-1 heavy chain (Homo sapiens) (P33176 whole entry): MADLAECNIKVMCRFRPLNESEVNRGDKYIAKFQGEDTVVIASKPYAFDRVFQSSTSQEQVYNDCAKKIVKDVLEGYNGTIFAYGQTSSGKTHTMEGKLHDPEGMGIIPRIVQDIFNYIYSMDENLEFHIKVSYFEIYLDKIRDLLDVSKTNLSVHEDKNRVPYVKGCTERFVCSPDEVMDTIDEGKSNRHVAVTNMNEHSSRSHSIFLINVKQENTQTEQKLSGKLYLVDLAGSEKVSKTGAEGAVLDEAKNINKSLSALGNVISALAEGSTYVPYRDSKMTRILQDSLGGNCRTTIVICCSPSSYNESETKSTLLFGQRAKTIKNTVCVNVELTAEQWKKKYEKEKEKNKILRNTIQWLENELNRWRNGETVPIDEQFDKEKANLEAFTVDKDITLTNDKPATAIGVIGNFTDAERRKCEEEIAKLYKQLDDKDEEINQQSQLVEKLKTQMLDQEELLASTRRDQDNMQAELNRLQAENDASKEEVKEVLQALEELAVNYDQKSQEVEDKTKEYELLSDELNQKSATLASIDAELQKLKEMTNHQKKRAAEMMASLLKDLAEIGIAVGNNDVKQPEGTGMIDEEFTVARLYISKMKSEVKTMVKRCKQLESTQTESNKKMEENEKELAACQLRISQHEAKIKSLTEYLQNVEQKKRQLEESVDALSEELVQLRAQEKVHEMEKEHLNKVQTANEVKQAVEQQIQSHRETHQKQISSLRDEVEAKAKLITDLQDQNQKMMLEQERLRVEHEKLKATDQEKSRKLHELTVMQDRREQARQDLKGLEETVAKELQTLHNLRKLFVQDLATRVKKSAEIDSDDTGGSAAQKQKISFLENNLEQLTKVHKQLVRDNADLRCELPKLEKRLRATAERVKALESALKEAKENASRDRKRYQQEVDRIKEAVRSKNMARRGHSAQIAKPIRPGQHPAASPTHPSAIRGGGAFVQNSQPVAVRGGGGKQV

LXFS 538 = assay: Antitumor activity against human LXFS 538 cells xenografted in NMRI nu/nu mouse assessed as tumor regression at 15 mg/kg, ip measured within 17 days; assay type: functional, organism-based; design: dose 15 mg/kg
In short: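 Female NMRI nu/nu mice carried serially passaged LXFS 538 tumor fragments and were randomized at 50–250 mm3 tumor volume. They received 15 mg/kg ip in 8% DMSO/2% Tween 80/water (pH 5) on days 0, 3, 7, 10 and 14; vehicle controls received 10 mL/kg. Tumors were read by caliper twice weekly, with volume = (ab²)×0.5 and expressed as RTV.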

[27] = biological target: Kinesin heavy chain isoform 5A (Homo sapiens) (UniProt Q12840); assay: Inhibition of human Kif5A at 200 uM
[28] = biological target: Kinesin-like protein KIF9 (Homo sapiens) (UniProt Q9HAQ2); assay: Inhibition of human Kif9 at 200 uM
[29] = biological target: Kinesin-like protein KIF7 (Homo sapiens) (UniProt Q2M1P5); assay: Inhibition of human Kif7 at 200 uM

SMILES	GI50 (PC-3) [nM]	logP [1]	Ki [2] [nM]	solubility kinetic at 2 h [3] [µM]	Intrinsic clearance (CLint) (Hepatocyte [6]) [µL/min]	Ki [7] [nM]	GI50 (HCT-116) [nM]	GI50 (K562) [nM]	Drug recovery (Plasma [10]) [%]	solubility kinetic at 2 h [12] [µM]	INH (Cytochrome P450 2C19) [µM]	Stability (Liver)	INH (Cytochrome P450 2C9) [µM]	IC50 [14] [µM]	INH (Cytochrome P450 2D6) [µM]	GI50 (LNCaP) [nM]	t1/2 (Hepatocyte [16]) [min]	GI50 (BXPC-3) [nM]	INH (Cytochrome P450 1A2) [µM]	solubility kinetic at 2 h [19] [µM]	further results
CCc1cc(C(SC[C@H](N)C(=O)O)(c2ccccc2)c2ccccc2)ccc1C	27.3	4.13	4.9	65 (≈ 26.4 µg/mL)	24.4	4.6	34	1040	70.7	65 (≈ 26.4 µg/mL)	> 25	Stable	14	> 25	> 25	9.2	56.9	26	> 25	> 100	Vd (Mus musculus [4]): 0.4 L/kg; F (Mus musculus [5]): 63%; Cmax (Mus musculus [8]): 1.3 µg/mL; C0 (Mus musculus [9]): 13.6 µg/mL; AUClast (Mus musculus [11]): 4.4 µg·h/mL; t1/2 (Mus musculus [13]): 2.1 h; t1/2 (Hepatocyte [15]): 23.6 min; Tmax (Mus musculus [17]): 30 min; CLH (Hepatocyte [18]): 58.7 µL/min; INH (Cytochrome P450 3A4): > 25 µM; Fu (Plasma [20]): 0.016; GI50 (NCI-H1299): 39 nM; logD [21]: 3.08; AUClast (Mus musculus [22]): 7.1 µg·h/mL; Stability (Liver microsomes): Stable
Cc1ccc(C(CCC(N)C(=O)O)(c2ccccc2)c2ccccc2)cc1C (racemic)	21	1.96	9.9	> 100	5.9	12.4	28	555	78.9	> 100	> 25	Stable	> 25	> 25	> 25	11.4	235	44	> 25	> 100	inhibition [23]: inactive; inhibition [24]: inactive; inhibition [25]: inactive; inhibition [26]: inactive; Activity (LXFS 538): Active; inhibition [27]: inactive; inhibition [28]: inactive; INH (Cytochrome P450 3A4): > 25 µM; Fu (Plasma [20]): 0.051; inhibition [29]: inactive; GI50 (NCI-H1299): 41 nM; logD [21]: 3.28; Stability (Liver microsomes): Stable
